# Only some compounds are listed: those with a hit (about 2.3% of all), similar ones and a draw of the others.
# TRPC4 block – blocks the mouse TRPC4 cation channel | HEK293 TRPC4beta/mu-opioid, DAMGO-evoked Fluo4 calcium flux; hits give low values | B-score at 10 µM | 300,000 compounds, 0.39% hits | AID 2247;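 active means B-score over 3 SD under the library average, no early fluorescence shift, positive overall ratio signal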
#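 material = TRPC4beta/mu-opioid receptor HEK293 cell line | probe or stimulus = sequential submaximal and maximal DAMGO stimulation | compound dosing = one concentration per compound | measured by = Fluo4 Ca2+ flux fluorescence | evaluation = integrated fluorescence ratio relative to baseline, converted to per-well B score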
# TRPC4 agonist – opens the mouse TRPC4 cation channel; Q9QUQ5; HEK293 TRPC4beta/mu-opioid, Fluo4 calcium fluorescence; hits give high values; B-score at 10 µM; 310,000 compounds, 0.49% hits; AID 2237;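 active means B-score above 5 SD of library B-scores, and initial fluorescence ratio not above library mean plus 5 SD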;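 further: positive B-score marks a calcium rise read as TRPC4 activation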
#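 Incubation: 45 min room-temperature Fluo4 loading, 110 s read / System: HEK293 cells stably co-expressing mouse TRPC4beta and mu-opioid receptor / Signal: Fluo4 fluorescence, kinetic / Control set: buffer (low) and maximal DAMGO (high) / Measure: integrated baseline-normalised fluorescence ratio, converted to per-well B score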
# TRPC6 activator – mouse TRPC6 channel activation. Q61143. HEK293-TRPC6 membrane potential dye fluorescence; hits give high values. B-score at 10 µM. 310,000 compounds, 0.13% hits. AID 2550;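 active means B-score of the integrated fluorescence ratio above library mean plus 3 SD, and starting fluorescence ratio within library mean plus 5 SD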;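 further: higher score means more depolarization so channel activation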
# TRPC4 PAM – TRPC4 (mouse) allosteric potentiation | Q9QUQ5 | HEK293 TRPC4beta/mu-opioid, DAMGO EC20, Fluo-4 Ca2+ flux; hits give high values | B-score at 10 µM | 310,000 compounds, 0.42% hits;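 active means B-score of calcium response area above 5 SD of library B-scores, with initial fluorescence ratio within 5 SD of library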;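 further: B-score of integrated fluorescence ratio over time as area under calcium response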
# TRPC6 inh – blocks the mouse TRPC6 cation channel; B-score at 10 µM; 310,000 compounds, 1.1% hits; AID 2553; Q61143; HEK293-TRPC6, membrane potential dye, ACh-evoked depolarization; hits give low values;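 active means B-score under library mean minus 3 SD, initial fluorescence not abnormally high, positive integrated signal ratio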;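 further: B-score derived from integrated fluorescence ratio over the kinetic read; more negative B-score means stronger inhibition of depolarization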
# The depositor's hits bear a star; i = inactive.
SMILES,TRPC4 block,TRPC4 agonist,TRPC6 activator,TRPC4 PAM,TRPC6 inh
CCOc1ccccc1OCC(=O)Nc1cc(S(=O)(=O)N2CCCCC2)ccc1N1CCN(CC)CC1,i,89*,i,i,i
NC(=NCCc1ccccc1)NC(=O)c1cc(Cl)ccc1O,i,i,i,i,i
Cc1ccc(C)c(OCC(O)CN2CCN(CCN3C(=O)c4cccc5cccc(c45)C3=O)CC2)c1 (configuration not stated),i,i,i,i,-5.1*
COc1cc(CNCc2ccccn2)ccc1OCC(=O)NC1CCCCC1,i,i,i,i,i
Brc1ccccc1OCCN1CCCC1,i,i,i,i,i
CCSC1=N/C(=C\c2ccc(C(=O)O)cc2)C(=O)S1,i,i,i,i,i
Cc1c(C(=O)OCCOc2ccc(Br)cc2)sc(=S)n1C,i,i,i,11*,i
CNC(=O)NC(=O)COc1ccc2oc3c(c2c1)CCCC3,i,i,i,i,i
NC(=O)N/N=C1\c2ccccc2-c2c(C(N)=O)cccc21,-5*,i,i,i,i
Cc1cc(/C=N/n2c(COc3ccccc3C)nc3ccccc3c2=O)c(O)c([N+](=O)[O-])c1,i,i,i,i,i
O=C(Nc1ccccc1Cl)c1cc(=O)c2ccccc2o1,i,i,i,i,i
CC1CCN(C(C(=O)NC2CCCCC2)c2cc3c(cc2[N+](=O)[O-])OCO3)CC1 (configuration not stated),i,i,i,11*,i
Nc1cccc(C(=O)OCC(=O)Nc2cccc3c2C(=O)c2ccccc2C3=O)c1,i,i,i,i,i
CCOC(=O)C1(CCOc2ccccc2)CCN(Cc2cccc(-n3cccn3)c2)CC1,i,98*,i,i,i
O=C(O)c1ccccc1C(=O)OCCCc1ccncc1,i,i,i,i,i
CCOc1ccccc1Nc1nnc(SCc2nnc(-c3cc(OC)c(OC)c(OC)c3)o2)s1,i,i,i,21*,i
Cc1cccc(C(=O)NC(=S)NNC(=O)COc2ccc(Cl)cc2)c1,i,68*,i,i,i
Cc1cc2ncn(-c3ncccc3[N+](=O)[O-])c2cc1C,i,i,i,i,i
Cc1ccc(CNC(=O)c2cc3c(=O)n4ccccc4nc3n(Cc3ccco3)c2=N)cc1,i,i,i,i,i
COc1cccc(OC)c1OC(=O)/C=C/c1ccc(C)o1,i,i,i,i,i
Cc1cc(-c2sccc2C)nc(-n2cccc2)n1,-6*,i,i,i,i
COc1ccc(S(=O)(=O)N2CCN(Cc3ccc4c(c3)OCO4)CC2)cc1,i,i,i,i,i
Cc1ccc(S(=O)(=O)CCC(=O)OCC(=O)NC2CCS(=O)(=O)C2)cc1 (configuration not stated),i,i,i,i,i
CCOc1ccc(-n2c(SCC(=O)O)nc3sc4c(c3c2=O)CCCC4)cc1,i,i,i,16*,i
Cc1ccc(C(=O)Nc2ncccc2O)o1,i,i,i,i,i
SMILES,TRPC4 block,TRPC4 agonist,TRPC6 activator,TRPC4 PAM,TRPC6 inh
O=C1CCc2cc(NS(=O)(=O)c3cc(F)ccc3F)cc3c2N1CC3,i,i,i,i,i
CCCCN(C)CCNC(=O)CCn1nc(-c2ccc(Cl)cc2)ccc1=O,i,64*,i,11*,i
O=C(c1nc2ccc(Cl)cn2c1CNCC[C@@H]1C[C@@H]2C=C[C@H]1C2)N1CCCCCCC1,i,64*,i,i,i
CN(C)C(CNC(=O)c1cccc(S(=O)(=O)N(C)C)c1)c1ccccc1 (configuration not stated),i,109*,i,i,i
O=[N+]([O-])c1ccc(N2CCN(CCOc3nonc3-c3ccccc3)CC2)c(Cl)c1,i,i,i,17*,i
CCC1CCc2sc(C(=O)NCC(c3ccc(OC)cc3)N3CCCC3)cc2C1 (configuration not stated),i,55*,i,i,i
Cc1nc(N2CCN(C)CC2)c2c3c(sc2n1)CCCC3,i,i,i,i,-5.4*
CCN(C(=O)CSc1nc2cc(S(=O)(=O)N(CC)CC)ccc2o1)C1CCS(=O)(=O)C1 (configuration not stated),i,i,i,i,i
COCCn1c(SCC(=O)N2CCc3ccccc3C2)nc2ccccc2c1=O,-5*,i,i,i,i
CCOC(=O)C1=NN(C(=O)COc2ccccc2)C(O)(c2ccc(Br)cc2)C1 (configuration not stated),i,47*,i,i,i
O=C(O)CCCN1C(=O)/C(=C\c2ccc(-c3nc4ccccc4s3)o2)SC1=S,i,i,i,19*,i
CCCCNC(=O)c1sc(=S)n2c1[nH]c(=O)c1ccccc12,i,46*,i,i,i
COc1cc(CO)c(OC)c([N+](=O)[O-])c1,i,i,i,i,i
CCCCCCCCCCOC(=O)Cn1c(COc2ccccc2C)[n+](C)c2ccccc21,-6*,i,i,i,i
NC(=O)Cn1nnc(-c2ccccc2NC(=O)c2cnccn2)n1,i,i,i,i,i
O=C(Nc1ccnn1C1CCN(CCCc2ccccc2)CC1)c1ccccc1Cl,i,i,i,i,i
Cc1ccc(S(=O)(=O)N2C(=O)CCC2C(=O)O/N=C(\N)c2ccc([N+](=O)[O-])cc2)cc1 (configuration not stated),i,i,i,i,i
C=C(c1ccc(O)cc1)c1ccc(O)cc1,-6*,i,i,i,i
CCn1cc(C(=O)O)c(=O)c2cnc(N3CCN(C(=S)NC(=O)c4ccc(Cl)cc4)CC3)nc21,i,i,i,i,i
O=C(COC(=O)c1ccc(F)c(S(=O)(=O)N2CCOCC2)c1)NCc1ccco1,i,i,i,i,i
